Assay results taken from ChEMBL document CHEMBL4400578, “Spirocyclic and Bicyclic 8-Nitrobenzothiazinones for Tuberculosis with Improved Physicochemical and Pharmacokinetic Properties” (ACS Med Chem Lett, 2019).
In brackets after ≈: the same amount, converted by molar mass.

How the values were obtained:
[1] = biological target: T1, Decaprenylphosphoryl-beta-D-ribose oxidase (Mycobacterium tuberculosis (strain ATCC 25618 / H37Rv)) (UniProt P9WJF1); assay: Inhibition of Mycobacterium tuberculosis H37Rv DprE1 assessed as reduction in bacterial growth measured after 7 to 10 days by broth microdilution method
T1 sequence (whole entry): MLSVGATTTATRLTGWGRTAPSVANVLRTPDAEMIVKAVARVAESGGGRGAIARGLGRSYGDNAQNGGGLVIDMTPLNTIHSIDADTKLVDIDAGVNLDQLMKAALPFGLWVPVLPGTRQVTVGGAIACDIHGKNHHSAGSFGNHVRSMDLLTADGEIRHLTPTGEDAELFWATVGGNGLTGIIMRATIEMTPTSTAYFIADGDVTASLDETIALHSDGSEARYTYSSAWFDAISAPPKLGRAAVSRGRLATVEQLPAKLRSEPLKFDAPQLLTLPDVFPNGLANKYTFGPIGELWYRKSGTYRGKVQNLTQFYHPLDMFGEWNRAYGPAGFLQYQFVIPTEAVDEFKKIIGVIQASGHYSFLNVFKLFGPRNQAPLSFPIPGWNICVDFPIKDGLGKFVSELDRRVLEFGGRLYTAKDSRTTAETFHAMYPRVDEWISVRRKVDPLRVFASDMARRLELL
How it was run: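 Whole-cell growth assay of M. tuberculosis H37Rv in 7H9 broth. MIC is taken as the lowest concentration giving complete inhibition of observable growth.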

[2] = Selectivity ratio of MIC90 for inhibition of DprE1-mediated growth of Mycobacterium tuberculosis H37Rv to MIC90 for inhibition of DprE1-mediated growth of Mycobacterium tuberculosis CDC1551
[3] = Selectivity ratio of MIC90 for inhibition of DprE1-mediated growth of Mycobacterium tuberculosis H37Rv to MIC90 for inhibition of DprE1-mediated growth of Mycobacterium tuberculosis Erdman
[4] = Kinetic aqueous solubility of the compound in pH 7.4 phosphate buffer incubated for 4.5 hrs under shaking condition by LC-MS/MS analysis; assay type: physicochemical; conditions: read-out: Kinetic_solubility
How it was run: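 Kinetic solubility measured in phosphate-buffered saline at pH 7.4, with compound quantified by LC–MS/MS.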

[5] = Half life in mouse liver microsomes at 2.5 uL preincubated for 5 mins followed by NADPH addition and measured by LC-MS/MS analysis; assay type: ADME, Microsome
[6] = Half life in […] microsomes at 2.5 uL preincubated for 5 mins followed by NADPH addition and measured by LC-MS/MS analysis; assay type: ADME, Liver, Microsome
[7] = Intrinsic clearance in mouse liver microsomes at 2.5 uL preincubated for 5 mins followed by NADPH addition and measured by LC-MS/MS analysis; assay type: ADME, Microsome; conditions: read-out: CLH
[8] = Intrinsic clearance in human liver microsomes at 2.5 uL preincubated for 5 mins followed by NADPH addition and measured by LC-MS/MS analysis; assay type: ADME, Microsome; conditions: read-out: CLH
[9] = Protein binding in plasma (unknown origin) measured after 5 hrs by equilibrium dialysis method; assay type: ADME, cell-free; conditions: read-out: PPB (converted)
[10] = Stability of the compound in plasma (unknown origin); assay type: ADME, cell-free
[11] = Ratio of test compound kinetic aqueous solubility to PBTZ169 kinetic aqueous solubility; assay type: physicochemical; conditions: buffer
[12] = Cmax in specific pathogen free ICR mouse at 10 mg/kg, po by LC/TSQ-MS analysis; assay type: ADME, organism-based; parameters: dose 10 mg/kg, route oral; conditions: in vivo
How it was run: (§1)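 ICR mice dosed once with compound, intravenously at 2 mg/kg or orally at 10 mg/kg. Plasma pharmacokinetic parameters derived per route: AUC, Cmax, clearance, mean residence time, Vd, terminal elimination half-life, and oral bioavailability from the p.o. versus i.v. comparison.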

[13] = Terminal half life in specific pathogen free ICR mouse at 10 mg/kg, po by LC/TSQ-MS analysis; assay type: ADME, organism-based; conditions: in vivo, read-out: beta t1/2 (converted); how it was run: as §1
[14] = Mean residence time in specific pathogen free ICR mouse at 10 mg/kg, po by LC/TSQ-MS analysis; assay type: ADME, organism-based; conditions: in vivo; how it was run: as §1
[15] = AUC in specific pathogen free ICR mouse at 10 mg/kg, po by LC/TSQ-MS analysis; assay type: ADME, organism-based; conditions: in vivo; how it was run: as §1
[16] = Oral bioavailability in specific pathogen free ICR mouse at 10 mg/kg by LC/TSQ-MS analysis; assay type: ADME, organism-based; conditions: in vivo; how it was run: as §1
[17] = Cmax in specific pathogen free ICR mouse at 2 mg/kg, iv by LC/TSQ-MS analysis; assay type: ADME, organism-based; parameters: dose 2 mg/kg, route intravenous; conditions: in vivo; how it was run: as §1
[18] = Terminal half life in specific pathogen free ICR mouse at 2 mg/kg, iv by LC/TSQ-MS analysis; assay type: ADME, organism-based; conditions: in vivo, read-out: beta t1/2 (converted); how it was run: as §1
[19] = Mean residence time in specific pathogen free ICR mouse at 2 mg/kg, iv by LC/TSQ-MS analysis; assay type: ADME, organism-based; conditions: in vivo; how it was run: as §1
[20] = AUC in specific pathogen free ICR mouse at 2 mg/kg, iv by LC/TSQ-MS analysis; assay type: ADME, organism-based; conditions: in vivo; how it was run: as §1
[21] = Intrinsic clearance in specific pathogen free ICR mouse at 2 mg/kg, iv by LC/TSQ-MS analysis; assay type: ADME, organism-based; conditions: in vivo
[22] = Volume of distribution in specific pathogen free ICR mouse at 2 mg/kg, iv by LC/TSQ-MS analysis; assay type: ADME, organism-based; conditions: in vivo; how it was run: as §1

Row | Structure (SMILES) | MIC [1] | Selectivity ratio [2] | Selectivity ratio [3] | solubility kinetic at 4.5 h [4] | half-life [5] | half-life [6] | microsomal CLint [7] | microsomal CLint [8] | fraction unbound at 5 h [9] | Stability [10] | other results
1 | O=c1nc(N2C[C@H]3C[C@@H](C2)N3CC2CCCCC2)sc2c([N+](=O)[O-])cc(C(F)(F)F)cc12 | 0.128 µM (≈ 0.06 µg/mL) | < 4 | < 4 |  |  |  |  |  |  |  | 
2 | O=c1nc(N2CC3(CCN(CC4CCCCC4)CC3)C2)sc2c([N+](=O)[O-])cc(C(F)(F)F)cc12 | 1.02 µM (≈ 0.508 µg/mL) | < 4 | < 4 |  |  |  |  |  |  |  | 
3 | O=c1nc(N2C[C@H]3C[C@@H]2CN3CC2CCCCC2)sc2c([N+](=O)[O-])cc(C(F)(F)F)cc12 | 0.064 µM (≈ 0.03 µg/mL) | < 4 | < 4 | 14.6 µg/mL (≈ 31.2 µM) | 7.05 min | 26.6 min | 98.4 µL/min/mg | 26.1 µL/min/mg | 0.004 | 81.9% | Ratio [11]: 1600
4 | O=c1nc(N2CCCC3(CCCCN3CC3CCCCC3)C2)sc2c([N+](=O)[O-])cc(C(F)(F)F)cc12 (stereo unspecified) | 1.02 µM (≈ 0.537 µg/mL) | < 4 | < 4 |  |  |  |  |  |  |  | 
5 | O=c1nc(N2CCC3(CC2)CN(CC2CCCCC2)C3)sc2c([N+](=O)[O-])cc(C(F)(F)F)cc12 | 0.512 µM (≈ 0.254 µg/mL) | < 4 | < 4 |  |  |  |  |  |  |  | 
6 | O=c1nc(N2CC3CCC2CN3CC2CCCCC2)sc2c([N+](=O)[O-])cc(C(F)(F)F)cc12 (stereo unspecified) | 0.032 µM (≈ 0.0154 µg/mL) | < 4 | < 4 | < 0.029 µg/mL | 27.3 min | 30.6 min | 25.4 µL/min/mg | 22.7 µL/min/mg | 0.001 | 102% | 
7 | O=c1nc(N2CC3(CN(CC4CCCCC4)C3)C2)sc2c([N+](=O)[O-])cc(C(F)(F)F)cc12 | 0.256 µM (≈ 0.12 µg/mL) | < 4 | < 4 |  |  |  |  |  |  |  | 
8 | O=c1nc(N2CCC3(CC2)CC3)sc2c([N+](=O)[O-])cc(C(F)(F)F)cc12 | 0.016 µM (≈ 0.00617 µg/mL) | < 4 | < 4 | 0.3 µg/mL (≈ 0.778 µM) | 8.33 min | 43 min | 83.3 µL/min/mg | 16.1 µL/min/mg | 0.006 | 93.3% | 
9 | O=c1nc(N2C[C@@H]3[C@H](C2)[C@H]3NCC2CCCCC2)sc2c([N+](=O)[O-])cc(C(F)(F)F)cc12 | 0.032 µM (≈ 0.015 µg/mL) | < 4 | < 4 | 4.8 µg/mL (≈ 10.2 µM) | 65.2 min | 76.6 min | 10.6 µL/min/mg | 9.05 µL/min/mg | 0.005 | 91.4% | Cmax [12]: 0.195 µg/mL; half-life [13]: 131 min; MRT [14]: 185 min; AUC [15]: 0.791 µg·h/mL; bioavailability [16]: 27.4%; Cmax [17]: 0.483 µg/mL; half-life [18]: 152 min; MRT [19]: 134 min; AUC [20]: 0.576 µg·h/mL; CL [21]: 3.49 L/h/kg; Vd [22]: 12.8 L/kg
10 | O=c1nc(N2CCC3(CCN(CC4CCCCC4)C3)C2)sc2c([N+](=O)[O-])cc(C(F)(F)F)cc12 (stereo unspecified) | 0.256 µM (≈ 0.127 µg/mL) | < 4 | < 4 |  |  |  |  |  |  |  | 
11 | O=c1nc(N2[C@@H]3C[C@H]2CN(CC2CCCCC2)C3)sc2c([N+](=O)[O-])cc(C(F)(F)F)cc12 | 0.128 µM (≈ 0.06 µg/mL) | < 4 | < 4 |  |  |  |  |  |  |  | 
12 | O=c1nc(N2CCC3(CCN(CC4CCCCC4)C3)CC2)sc2c([N+](=O)[O-])cc(C(F)(F)F)cc12 | 0.128 µM (≈ 0.0654 µg/mL) | < 4 | < 4 |  |  |  |  |  |  |  | 
13 | O=c1nc(N2CCN(CC3CCCCC3)CC2)sc2c([N+](=O)[O-])cc(C(F)(F)F)cc12 [MACOZINONE] | 0.002 µM (≈ 0.000913 µg/mL) | < 4 | < 4 | < 0.01 µg/mL | 34.4 min | 43 min | 20.1 µL/min/mg | 16.5 µL/min/mg | 0.001 | 88.7% | 
